Assay results reported in ChEMBL document CHEMBL3227919, “Development of ethyl 3,4-dihydro-4-oxopyrimido[4,5-b]quinoline-2-carboxylate, a new prototype with oral antiallergy activity” (1979).
The source made the active and inactive calls. The rule behind the calls is not given here.

Tests used:
[1] = tested on: Rattus norvegicus; assay: Antiallergic activity in Wistar Charles River rat assessed as inhibition of histamine-induced passive cutaneous anaphylaxis at 10 mg/kg, iv relative to control; format: functional
[2] = tested on: Rattus norvegicus; assay: Antiallergic activity in po dosed rat assessed as inhibition of passive cutaneous anaphylaxis; format: functional
[3] = tested on: Rattus norvegicus; assay: Antiallergic activity in Wistar Charles River rat assessed as inhibition of histamine-induced passive cutaneous anaphylaxis at 3 mg/kg, iv relative to control; format: functional
[4] = tested on: Rattus norvegicus; assay: Antiallergic activity in po dosed Wistar rat assessed as inhibition of ovalbumin-induced passive cutaneous anaphylaxis; format: functional
Outline: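 Male Charles River Wistar rats, 170-210 g. Reaginic egg-albumin antiserum was raised with Bordetella pertussis or Al(OH)3, then diluted to give a 15-mm wheal and injected intradermally (0.1 mL) into shaved back skin. After 48 h, drug or saline was given, then 2.5 mg Evans blue plus 5 mg egg albumin in saline. Each site was scored as diameter (mm) × dye-intensity grade (0.5-4), summed per group of 5 or 7 rats and compared with saline controls.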

[5] = tested on: Rattus norvegicus; assay: Antiallergic activity in po dosed Wistar rat assessed as inhibition of ovalbumin-induced passive cutaneous anaphylaxis relative to DSCG; format: functional
[6] = tested on: Homo sapiens; assay: Antiallergic activity in po dosed human assessed as oral active dose; format: functional
[7] = tested on: Rattus norvegicus; assay: Antiallergic activity in po dosed Wistar Charles River rat assessed as inhibition of histamine-induced passive cutaneous anaphylaxis; format: functional
[8] = tested on: Rattus norvegicus; assay: Antiallergic activity in Wistar Charles River rat assessed as inhibition of histamine-induced passive cutaneous anaphylaxis at 1 mg/kg, iv relative to control; format: functional
[9] = tested on: Rattus norvegicus; assay: Antiallergic activity in Wistar Charles River rat assessed as inhibition of histamine-induced passive cutaneous anaphylaxis at 30 mg/kg, iv relative to control; format: functional
[10] = tested on: Rattus norvegicus; assay: Antiallergic activity in Wistar Charles River rat assessed as inhibition of histamine-induced passive cutaneous anaphylaxis at 100 mg/kg, po relative to control; format: functional
[11] = tested on: Rattus norvegicus; assay: Antiallergic activity in Wistar Charles River rat assessed as inhibition of histamine-induced passive cutaneous anaphylaxis at 0.1 mg/kg, iv relative to control; format: functional
[12] = tested on: Rattus norvegicus; assay: Antiallergic activity in po dosed rat assessed as inhibition of antigen-induced passive cutaneous anaphylaxis; format: functional
[13] = tested on: Rattus norvegicus; assay: Antiallergic activity in po dosed rat assessed as inhibition of antigen-induced passive cutaneous anaphylaxis relative to DSCG; format: functional
[14] = tested on: Homo sapiens; assay: Antiallergic activity in po dosed human assessed as concentration required to inhibit antigen-induced clinical asthma; format: functional
[15] = tested on: Rattus norvegicus; assay: Antiallergic activity in Wistar Charles River rat assessed as inhibition of histamine-induced passive cutaneous anaphylaxis at 1 mg/kg, po relative to control; format: functional
[16] = tested on: Rattus norvegicus; assay: Antiallergic activity in Wistar Charles River rat assessed as inhibition of histamine-induced passive cutaneous anaphylaxis at 3 mg/kg, po relative to control; format: functional
[17] = tested on: Rattus norvegicus; assay: Antiallergic activity in Wistar Charles River rat assessed as inhibition of histamine-induced passive cutaneous anaphylaxis at 10 mg/kg, po relative to control; format: functional
[18] = tested on: Rattus norvegicus; assay: Antiallergic activity in Wistar Charles River rat assessed as inhibition of histamine-induced passive cutaneous anaphylaxis at 30 mg/kg, po relative to control; format: functional
[19] = tested on: Rattus norvegicus; assay: Inhibition of carrageenan-induced foot edema in rat at 10 mg/kg, po; format: functional, organism-based; parameters: dose 10 mg/kg
[20] = tested on: Cavia porcellus; assay: Inhibition of histamine-induced bronchoconstriction in guinea pig up to 100 mg/kg, po; format: functional, organism-based; parameters: dose 100 mg/kg
[21] = tested on: Rattus norvegicus; assay: Antiallergic activity in Wistar Charles River rat assessed as inhibition of histamine-induced passive cutaneous anaphylaxis at 30 mg/kg, ip relative to control; format: functional; conditions: route intraperitoneal
[22] = tested on: Rattus norvegicus; assay: Antiallergic activity in Wistar Charles River rat assessed as inhibition of histamine-induced passive cutaneous anaphylaxis at 50 mg/kg, ip relative to control; format: functional; conditions: route intraperitoneal

O=C(O)c1nc2ccccc2c(=O)[nH]1
inhibition in vivo at 10 mg/kg [1]: 52%

CCCOc1ccccc1-c1nc2[nH]nnc2c(=O)[nH]1 [ZAPRINAST]
ED50 [2]: 0.2 mg/kg

Cc1nc(O)c2cc3ccccc3cc2n1
inhibition in vivo at 3 mg/kg [3]: 15%

Cc1cc2c(cc1C)C(=O)C([N+](=O)[O-])C2=O
ED50 [4]: 1 mg/kg | fold change (FC) [5]: 25 | Activity [6]: 2 mg/kg

O=C([O-])c1cc(=O)c2c(OCC(O)COc3cccc4oc(C(=O)[O-])cc(=O)c34)cccc2o1.[Na+].[Na+] [CROMOLYN SODIUM]
ED50 [7]: 1 mg/kg | inhibition in vivo at 1 mg/kg [8]: 55% | inhibition in vivo at 3 mg/kg [3]: 77% | inhibition in vivo at 10 mg/kg [1]: 90% | inhibition in vivo at 30 mg/kg [9]: 99% | Activity [10]: inactive | inhibition in vivo at 0.1 mg/kg [11]: 14%

O=C(O)c1nc2cc3ccccc3cc2c(=O)[nH]1
inhibition in vivo at 1 mg/kg [8]: 14% | inhibition in vivo at 3 mg/kg [3]: 36% | inhibition in vivo at 10 mg/kg [1]: 100% | inhibition in vivo at 100 mg/kg [10]: 0%

CCc1ccc2occ(-c3nnn[nH]3)c(=O)c2c1
ED50 [12]: 7 mg/kg | fold change (FC) [13]: 4

CCCc1c2c(c(O)c3c(=O)cc(C(=O)O)oc13)CCCC2 [PROXICROMIL]
ED50 [12]: 15.5 mg/kg | fold change (FC) [13]: 0.19 | Activity [14]: 4.6 mg

CCOC(=O)CCc1n[nH]c2ccc(CC)cc2c1=O
ED50 [2]: 4 mg/kg

O=C(O)c1nc2ccc([N+](=O)[O-])cc2c(=O)[nH]1
inhibition in vivo at 30 mg/kg [9]: 67%

CCOC(=O)c1nc2c(C(F)(F)F)cc(Cl)cc2c(=O)[nH]1
inhibition in vivo at 10 mg/kg [1]: 0%

CCOC(=O)c1nc(O)c2cc3ccccc3nc2n1
ED50 [7]: 3 mg/kg | inhibition in vivo at 1 mg/kg [8]: 98% | inhibition [1]: inactive | inhibition in vivo at 100 mg/kg [10]: 80% | inhibition in vivo at 0.1 mg/kg [11]: 47% | inhibition in vivo at 1 mg/kg [15]: 12% | inhibition in vivo at 3 mg/kg [16]: 53% | inhibition in vivo at 10 mg/kg [17]: 75% | inhibition in vivo at 30 mg/kg [18]: 72% | inhibition [19]: inactive | inhibition [20]: inactive

COc1cccc2c(=O)c(CO)coc12
ED50 [2]: 2 mg/kg

CCOC(=O)c1nc2cc(OC)c(OC)cc2c(=O)[nH]1
inhibition in vivo at 30 mg/kg [9]: 80% | Activity [10]: inactive

COc1cc2nc(C(=O)O)[nH]c(=O)c2cc1OC
inhibition in vivo at 30 mg/kg [9]: 69% | Activity [10]: inactive

CCOC(=O)c1nc2cc3ccccc3cc2c(=O)[nH]1
inhibition in vivo at 100 mg/kg [10]: 38% | inhibition in vivo at 30 mg/kg [21]: 27%

O=C(O)c1nc2nc3ccccc3cc2c(=O)[nH]1
inhibition in vivo at 1 mg/kg [8]: 92% | inhibition in vivo at 100 mg/kg [10]: 96% | inhibition in vivo at 10 mg/kg [17]: 0% | inhibition in vivo at 30 mg/kg [18]: 57%

O=c1[nH]cnc2cc3ccccc3cc12
inhibition in vivo at 3 mg/kg [3]: 31%

O=c1[nH]c(=O)c2cc3ccccc3nc2[nH]1
inhibition in vivo at 3 mg/kg [3]: 41%

O=C(O)c1nc2c(C(F)(F)F)cc(Cl)cc2c(=O)[nH]1
inhibition in vivo at 10 mg/kg [1]: 0%

O=c1[nH]cnc2nc3ccccc3cc12
inhibition in vivo at 3 mg/kg [3]: 33% | inhibition in vivo at 10 mg/kg [1]: 4%

O=C(O)c1cc(=O)c2cc3c(=O)cc(C(=O)O)[nH]c3c(Cl)c2[nH]1
ED50 [12]: < 25.5 mg/kg | fold change (FC) [13]: 50

O=C(O)CCc1nc2cc3ccccc3cc2c(=O)[nH]1
inhibition in vivo at 10 mg/kg [1]: 7%

CCOC(=O)c1nc2ncccc2c(=O)[nH]1
inhibition in vivo at 1 mg/kg [8]: 6% | inhibition in vivo at 3 mg/kg [3]: 66% | inhibition in vivo at 10 mg/kg [1]: 96% | Activity [10]: inactive

O=C(O)c1nc2c(Br)cc(Br)cc2c(=O)[nH]1
inhibition in vivo at 50 mg/kg [22]: 0%

CCOC(=O)c1nc2cc(OC(=O)c3ccccc3)c(OC)cc2c(=O)[nH]1
inhibition in vivo at 10 mg/kg [1]: 14%
